Measurements taken from ChEMBL document CHEMBL1126202, “Dual-action penems and carbapenems” (J Med Chem, 1992).
Values after ≈ are worked out from the molar mass of the structure shown.

Columns and labels:
[1] = system: Bacteroides thetaiotaomicron; test: (§1) In vitro antibacterial activity against Bacteroides thetaiotaomicron 62B; type: functional
Method in brief: (§2)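 Anaerobic MICs were determined in microtiter plates in Schaedler's broth supplemented with coenzyme I and hemin. Incubation was under an oxygen-free hydrogen-carbon dioxide atmosphere.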

Bacteroides fragilis [2] = test: In vitro antibacterial activity against Bacteroides fragilis F117A; type: functional
Method in brief: (§3)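 MIC by broth dilution in microtiter plates, run in an oxygen-free hydrogen–carbon dioxide atmosphere. Medium: Schaedler's broth with coenzyme I and hemin added.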

Clostridioides difficile [3] = test: In vitro antibacterial activity against Clostridium difficile 651; type: functional
Clostridium perfringens = test: In vitro antibacterial activity against Clostridium perfringens 13424; type: functional; method in brief: as §3
Bacteroides fragilis [4] = test: In vitro antibacterial activity against bacteroides fragilis S2; type: functional
Method in brief: (§4)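 Anaerobic MIC, run in microtiter plates in Schaedler's broth supplemented with coenzyme I and hemin. Incubated in an oxygen-free hydrogen–carbon dioxide atmosphere.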

Hathewaya histolytica = test: In vitro antibacterial activity against clostridium histolyticum 503-86; type: functional; method in brief: as §4
Escherichia coli [5] = test: In vitro antibacterial activity against Escherichia coli 25922; type: functional
Method in brief: (§5)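 MIC was determined by agar dilution on Mueller-Hinton agar. Serial 2-fold aqueous dilutions were diluted 10-fold in agar to give final concentrations of 128 to 0.0156 μg/mL. Plates were inoculated by Steers replicator with overnight broth cultures diluted 100-fold.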

Escherichia coli [6] = test: In vitro antibacterial activity against Escherichia coli 257; type: functional
Escherichia coli [7] = test: In vitro antibacterial activity against Escherichia coli TEM-1 (constitutive beta-lactamase producer); type: functional; method in brief: as §5
Enterobacter cloacae = test: In vitro antibacterial activity against enterobacter cloacae P99 (constitutive beta-lactamase producer); type: functional; method in brief: as §5
Klebsiella pneumoniae [8] = test: In vitro antibacterial activity against klebsiella pneumoniae A; type: functional
Method in brief: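 Agar-dilution MIC on Mueller-Hinton agar. Serial 2-fold dilutions were made in water, giving final agar concentrations of 128 to 0.0156 μg/mL. Inoculum was an overnight broth culture diluted 100-fold, applied with a multipoint replicator.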

Proteus mirabilis [9] = test: (§6) In vitro antibacterial activity against Proteus mirabilis 90; type: functional
Method in brief: (§7)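 Proteus MICs were determined by agar dilution on Mueller-Hinton agar containing 3% agar. Serial 2-fold dilutions gave final concentrations of 128 to 0.0156 μg/mL. Plates were replicator-inoculated with 100-fold-diluted overnight broth cultures.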

Pseudomonas aeruginosa [10] = test: (§8) In vitro antibacterial activity against Ps. aeruginosa 18SH (constitutive beta-lactamase producer); type: functional; method in brief: as §5
Pseudomonas aeruginosa [11] = test: In vitro antibacterial activity against Pseudomonas aeruginosa 8780; type: functional; method in brief: as §5
Proteus vulgaris = test: In vitro antibacterial activity against proteus vulgaris ATCC 6380 (constitutive beta-lactamase producer); type: functional; method in brief: as §7
Staphylococcus aureus [12] = test: In vitro antibacterial activity against Staphylococcus aureus 67(methicillin resistant); type: functional
Method in brief: (§9)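 MIC by agar dilution on Mueller-Hinton agar. Compounds were serially 2-fold diluted in water, final 128 to 0.0156 μg/mL in agar. Inoculum: overnight broth culture diluted 100-fold, applied with a Steers replicator.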

Staphylococcus aureus [13] = test: (§10) In vitro antibacterial activity against Staphylococcus aureus 753 (constitutive beta-lactamase producer); type: functional; method in brief: as §9
Streptococcus pyogenes = test: In vitro antibacterial activity against Streptococcus pyogenes 4; type: functional
Method in brief: (§11)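 Streptococcal MICs were determined by agar dilution on brain heart infusion agar supplemented with 20 units/mL bovine liver catalase. Final concentrations were 128 to 0.0156 μg/mL from 2-fold dilutions. Inocula were overnight broth cultures diluted 100-fold, applied by Steers replicator.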

Serratia marcescens [14] = test: In vitro antibacterial activity against serratia marcescens SM (constitutive beta-lactamase producer); type: functional; method in brief: as §5
Staphylococcus aureus [15] = test: In vitro antibacterial activity against staphylococcus aureus smith; type: functional; method in brief: as §5
Streptococcus pneumoniae [16] = test: In vitro antibacterial activity against streptococcus pneumoniae 6301; type: functional; method in brief: as §11
Citrobacter freundii [17] = test: In vitro antibacterial activity against citrobacter freundii BS-16 (constitutive beta-lactamase producer); type: functional; method in brief: as §5
Clostridioides difficile [18] = test: In vitro antibacterial activity against Clostridium difficile 701; type: functional
Escherichia coli [19] = test: Effect on replication DNA biosynthesis in Escherichia coli H560 (permeabilised cells).; type: functional, organism-based
Method in brief: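 Toluene-permeabilized E. coli H560 cells were used. Replicative DNA synthesis was measured as ATP-dependent [3H]thymidine incorporation into trichloroacetic acid-insoluble material. IC50 is the concentration giving 50% inhibition.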

Escherichia coli [20] = test: In vitro antibacterial activity against Escherichia coli UB1005 (nalidixic acid-resistant strain); type: functional; method in brief: as §5
Proteus mirabilis [21] = test: as §6; type: functional; remark: listed apart in the source
Method in brief: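 MIC by agar dilution on Mueller-Hinton agar containing 3% agar. Compounds were serially 2-fold diluted in water, final 128 to 0.0156 μg/mL in agar. Inoculum: overnight broth culture diluted 100-fold, applied with a Steers replicator.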

Pseudomonas aeruginosa [22] = test: as §8
Pseudomonas aeruginosa [23] = test: microbe, parasite or virus in culture
[24] = Stability in pH 7.4 phosphate buffer at 37 degree C; type: physicochemical
Method in brief: (§12)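 Compounds were held in pH 7.4 phosphate buffer at 37 °C and monitored by reverse-phase HPLC on a PRP-1 column with UV detection at 275–286 nm. The mobile phase was 0.01 M tetradecyltrimethylammonium bromide in pH 8.2 phosphate/acetonitrile. Product-peak decline was followed to at least 50%, and half-life was taken from semilogarithmic plots.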

Pseudomonas aeruginosa [25] = test: In vitro antibacterial activity against Pseudomonas aeruginosa 18SH (constitutive beta-lactamase producer); type: functional; method in brief: as §5
[26] = Stability in pH 7.4 phosphate buffer at 37 degree C.; type: physicochemical; method in brief: as §12
Staphylococcus aureus [27] = test: as §10; type: functional; method in brief: as §5; remark: listed apart in the source
Bacteroides fragilis [28] = test: In vitro antibacterial activity against Bacteroides fragilis S2; type: functional; method in brief: as §2
Citrobacter freundii [29] = test: In vitro antibacterial activity against Citrobacter freundii BS-16 (constitutive beta-lactamase producer); type: functional; method in brief: as §5
Klebsiella pneumoniae [30] = test: In vitro antibacterial activity against Klebsiella pneumoniae A; type: functional; method in brief: as §5
Serratia marcescens [31] = test: In vitro antibacterial activity against Serratia marcescens SM (constitutive beta-lactamase producer); type: functional; method in brief: as §5
Streptococcus pneumoniae [32] = test: In vitro antibacterial activity against Streptococcus pneumoniae 6301; type: functional; method in brief: as §11
[33] = system: Bacteroides thetaiotaomicron; test: as §1
[34] = system: Bacteroides thetaiotaomicron; test: microbe, parasite or virus in culture

Structure (SMILES)	MIC [1] [µg/mL]	MIC (Bacteroides fragilis [2]) [µg/mL]	MIC (Clostridium perfringens) [µg/mL]	MIC (Bacteroides fragilis [4]) [µg/mL]	MIC (Escherichia coli [6]) [µg/mL]	MIC (Escherichia coli [7]) [µg/mL]	MIC (Enterobacter cloacae) [µg/mL]	MIC (Klebsiella pneumoniae [8]) [µg/mL]	MIC (Proteus mirabilis [9]) [µg/mL]	MIC (Pseudomonas aeruginosa [10]) [µg/mL]	MIC (Pseudomonas aeruginosa [11]) [µg/mL]	MIC (Proteus vulgaris) [µg/mL]	MIC (Staphylococcus aureus [12]) [µg/mL]	MIC (Staphylococcus aureus [13]) [µg/mL]	MIC (Streptococcus pyogenes) [µg/mL]	MIC (Serratia marcescens [14]) [µg/mL]	MIC (Staphylococcus aureus [15]) [µg/mL]	MIC (Streptococcus pneumoniae [16]) [µg/mL]	MIC (Citrobacter freundii [17]) [µg/mL]	MIC (Clostridioides difficile [18]) [µg/mL]	other results
CN1CCN(c2c(F)cc3c(=O)c(C(=O)O)cn(CCF)c3c2F)CC1 [FLEROXACIN]	64 (≈ 173 µM)	64 (≈ 173 µM)	0.5 (≈ 1.35 µM)	8 (≈ 21.7 µM)	0.0313 (≈ 0.0847 µM)	0.0625 (≈ 0.169 µM)	0.0313 (≈ 0.0847 µM)	0.0625 (≈ 0.169 µM)	0.25 (≈ 0.677 µM)	1 (≈ 2.71 µM)	2 (≈ 5.42 µM)	0.0625 (≈ 0.169 µM)	0.5 (≈ 1.35 µM)	0.5 (≈ 1.35 µM)	2 (≈ 5.42 µM)	0.0625 (≈ 0.169 µM)	0.25 (≈ 0.677 µM)	4 (≈ 10.8 µM)	0.125 (≈ 0.338 µM)	16 (≈ 43.3 µM)	MIC (Clostridioides difficile [3]): 16 µg/mL (≈ 43.3 µM); MIC (Hathewaya histolytica): 0.25 µg/mL (≈ 0.677 µM); MIC (Escherichia coli [5]): 0.03 µg/mL (≈ 0.0812 µM); IC50 (Escherichia coli [19]): 1 µg/mL (≈ 2.71 µM); MIC (Escherichia coli [20]): 0.5 µg/mL (≈ 1.35 µM)
C[C@@H](O)[C@H]1C(=O)N2C(C(=O)O)=C(SCCNC=N)C[C@H]12.O	> 128	2	< 0.125	< 0.125	0.125	0.25	0.25	0.125				1	32	64	< 0.0156	0.25	< 0.0156	< 0.0156	2	4	MIC (Clostridioides difficile [3]): 4 µg/mL; MIC (Hathewaya histolytica): < 0.125 µg/mL; MIC (Proteus mirabilis [21]): 2 µg/mL; MIC (Pseudomonas aeruginosa [22]): 1 µg/mL; MIC (Pseudomonas aeruginosa [23]): 2 µg/mL
C[C@@H](O)[C@H]1C(=O)N2C(C(=O)[O-])=C(COC(=O)N3CCN(c4cc5c(cc4F)c(=O)c(C(=O)O)cn5C4CC4)CC3)[C@H](C)[C@H]12.[K+]	16	4	< 0.125	1	< 0.0156	0.0313	0.0313	0.0625	0.125		0.5	0.0313	0.5	0.5	0.0313	0.0625	0.125	0.0313	0.0625	1	half-life [24]: 5 h; MIC (Clostridioides difficile [3]): 4 µg/mL; MIC (Hathewaya histolytica): < 0.125 µg/mL; MIC (Pseudomonas aeruginosa [25]): 0.5 µg/mL
C[C@@H](O)[C@H]1C(=O)N2C(C(=O)[O-])=C(COC(=O)c3cn(CCF)c4c(F)c(N5CCN(C)CC5)c(F)cc4c3=O)C[C@H]12.[Na+]	4	1	< 0.125	< 0.125	0.125	0.125	0.125	0.25	1	2	4	0.25	1	1	0.0157	0.25	0.125	0.0157	0.25	4	half-life [26]: 11 h; MIC (Escherichia coli [5]): 0.12 µg/mL; IC50 (Escherichia coli [19]): 10 µg/mL; MIC (Escherichia coli [20]): 1 µg/mL
O=C([O-])C1=C(COC(=O)N2CCN(c3cc4c(cc3F)c(=O)c(C(=O)O)cn4C3CC3)CC2)SC2CC(=O)N12.[Na+] (stereo not given)					0.25	0.125	0.125	0.25	1	4	16	0.25	1		0.125	0.25	1	0.125	0.25		half-life [24]: 16 h; MIC (Escherichia coli [5]): 0.25 µg/mL; MIC (Staphylococcus aureus [27]): 2 µg/mL; IC50 (Escherichia coli [19]): 2 µg/mL; MIC (Escherichia coli [20]): 2 µg/mL
O=C(O)c1cn(C2CC2)c2cc(N3CCNCC3)c(F)cc2c1=O [CIPROFLOXACIN]						0.0156 (≈ 0.0471 µM)			0.0625 (≈ 0.189 µM)				0.5 (≈ 1.51 µM)		0.5 (≈ 1.51 µM)						MIC (Bacteroides fragilis [28]): 4 µg/mL (≈ 12.1 µM); MIC (Citrobacter freundii [29]): 0.0313 µg/mL (≈ 0.0945 µM); MIC (Klebsiella pneumoniae [30]): 0.25 µg/mL (≈ 0.754 µM); MIC (Staphylococcus aureus [27]): 0.25 µg/mL (≈ 0.754 µM); MIC (Serratia marcescens [31]): 0.0313 µg/mL (≈ 0.0945 µM); MIC (Streptococcus pneumoniae [32]): 1 µg/mL (≈ 3.02 µM); MIC [33]: > 128 µg/mL; MIC [34]: 0.25 µg/mL (≈ 0.754 µM)
C[C@@H](O)[C@H]1C(=O)N2C(C(=O)[O-])=C(CO)[C@H](C)[C@H]12.[K+]					0.5	0.5	0.5	0.5	1	16	32	0.5	32	32	0.0625	1	0.125	0.0625	0.5		
